Assay results as given in PMC10072318 (Bioorganic & medicinal chemistry letters, 2023).
“Also recorded” adds a separate entry of the source.

What was measured:
[1] = test system: adult S. mansoni; experiment: Adult S. mansoni severity score assay; type: cell-based, Schistosoma mansoni; conditions: for Antischistosomal activity in words: 5 μM, SAR discussion
Summary of the method: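 Adult worms were exposed to the test compound at 5 μM. Responses were scored visually at 1, 5, 24 and 48 h using a constrained nomenclature of descriptors for the worm's responses to chemical insult. Each descriptor carries a value, and these values are summed into a severity score ranging from 0 (no activity) to 4 (maximum activity).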

[2] = test system: S. mansoni schistosomula (post-infective larvae); conditions: cited from earlier work
[3] = test system: S. mansoni adults; conditions: cited from earlier work

Structure (SMILES)	Antischistosomal activity in words [1]	further results
O=C(Nc1cccc(C(F)(F)F)c1)c1ccccc1 [compound 15]	abolished activity	–
N#Cc1ccc(C(=O)Nc2cccc(C(F)(F)F)c2)cc1 [compound 18]	abolished activity	–
O=C(Nc1ccc(C(F)(F)F)c(C(F)(F)F)c1)c1cc(Cl)ccc1O [compound 1]	–	Killing of S. mansoni schistosomula in vitro [2]: kill S. mansoni adults[6] and schistosomula; Killing of S. mansoni adults in vitro [3]: kill S. mansoni adults
O=C(Nc1ccc(Cl)c(Cl)c1)c1ccccc1 [compound 25]	some activity was retained	–
Cc1ccc(NC(=O)c2ccc(C(F)(F)F)cc2)cc1C [compound 7]	retains substantial potency	–
COc1ccc(NC(=O)c2ccc(C(F)(F)F)cc2)cc1OC [compound 8]	inactive; also recorded: eliminated activity	–
O=C(Nc1cccc(C(F)(F)F)c1)c1ccc(F)cc1 [compound 16]	activity was essentially abolished	–
O=C(Nc1ccc(Cl)c(Cl)c1)c1ccc(C(F)(F)F)cc1 [compound 9]	–	Time by which adult worm integrity was severely compromised [1]: ≤ 1 h
O=C(Nc1cccc(C(F)(F)F)c1)c1ccc(C(F)(F)F)cc1 [compound 11]	–	Time by which adult worm integrity was severely compromised [1]: ≤ 1 h
O=C(Nc1ccc(Cl)nn1)c1cccc(F)c1 [compound 31, N-(6-chloropyridazin-3-yl)-3-fluorobenzamide]	inactive	–
O=C(Nc1ccccc1)c1ccc(F)cc1 [compound 23]	inactive	–
O=C(Nc1ccc(F)c(F)c1)c1ccc(F)cc1 [compound 13]	activity was essentially compromised	–
Cc1ccc(NC(=O)c2ccccc2)cc1C [compound 14]	abolished activity	–
O=C(Nc1ccccc1)c1ccc(C(F)(F)F)cc1 [compound 6]	inactive	–
